Bioassay records: PubChem, several laboratories
MEKK3 PB1 HTS: modulators (inhibitors or enhancers) of MEK5 binding to human MEKK3 PB1 domain. Q99759. bead-based flow cytometry, Alexa488-MEK5 binding to MEKK3; actives lie on both sides; 0 = blocked by unlabeled MEK5, 100 = vehicle. binding response (% of control), % at 10 µM. hit rate 1.4% among 290,000. AID 1529;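 active means binding response more than 3 SD above or below the average of its plate-row segment, actives on both sides; inconclusive means wells at one plate position flagged as instrument error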;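 further: Alexa488 bead fluorescence after subtracting the streptavidin-only scavenger bead signal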
MEKK2wt PB1 HTS: raises or lowers MEK5 binding to wildtype human MEKK2 PB1 domain; bead flow cytometry, Alexa488-MEK5 binding to MEKK2 WT; actives lie on both sides; AID 1531; hit rate 1.1% among 290,000; binding response (% of control), % at 10 µM; in the data active means binding response below about 67% or above about 130%; inconclusive means no clear call, values can overlap the other calls; inactive means in between
Pemphigus Ab inh: human desmoglein-3 autoantibody binding inhibition; hit rate 0.48% among 310,000; binding (percent of control), % at 10 µM; P32926; AID 588358; DSG3-coupled beads, scFv-anti-DSG3-GFP binding, flow cytometry; stronger effect = lower value;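 active means binding more than 3 SD below its plate's average and above zero; inconclusive means below that plate limit but binding exactly zero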;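 further: hits lower antibody fragment binding to DSG3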
UBC13 polyUb: human UBC13 polyubiquitination inhibition | UBC13 polyubiquitin chain formation, TR-FRET | inhibition, % at 20 µM | P61088 | hit rate 0.47% among 330,000; in the data active means inhibition above about 45%, passing the limit was not always enough; inconclusive means no clear call, values can overlap the other calls
Target sequence (P61088 whole entry, looked up): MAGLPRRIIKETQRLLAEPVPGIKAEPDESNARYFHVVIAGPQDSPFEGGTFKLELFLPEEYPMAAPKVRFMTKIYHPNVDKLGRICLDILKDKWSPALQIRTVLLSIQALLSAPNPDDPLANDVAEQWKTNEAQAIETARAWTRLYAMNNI
Apaf-1 inh: blocks human Apaf-1 apoptosome activity | O14727 | reconstituted apoptosome caspase-3 activity, DEVD-Rh110 fluorescence | inhibition, % at 20 µM | hit rate 0.71% among 330,000 | AID 489030; active means inhibition of at least 40% at 20 µM
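Assay system: Apoptosome proteins | Medium: pH 7.5 Hepes buffer with CHAPS, BSA, DTT | Also added: Cytochrome c and DEVD-Rh110 substrate | Times: 30 min plus 50 min, RT | Detection: Rhodamine 110 fluorescence at Ex 480/Em 540 nm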
MEKK2 mut-MEK5: signal of MEK5 binding to mutant human MEKK2 PB1 domain. bead flow cytometry, Alexa488-MEK5 binding to MEKK2 mutant. percent response, % at 10 µM. hit rate 0.35% among 290,000; in the data active means percent response above about 24%, passing the limit was not always enough
Casp3 UBC13 ctr: caspase-3 inhibition (UBC13 counter-screen). Recombinant caspase-3, Caspase-Glo 3/7 luminescence, 60 min. hit rate 4% among 1,400. inhibition, % at 20 µM. shares compounds with UBC13 polyUb;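 active means mean inhibition across replicates above about 26%, limit read from the data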
Target sequence (P42574 whole entry, looked up): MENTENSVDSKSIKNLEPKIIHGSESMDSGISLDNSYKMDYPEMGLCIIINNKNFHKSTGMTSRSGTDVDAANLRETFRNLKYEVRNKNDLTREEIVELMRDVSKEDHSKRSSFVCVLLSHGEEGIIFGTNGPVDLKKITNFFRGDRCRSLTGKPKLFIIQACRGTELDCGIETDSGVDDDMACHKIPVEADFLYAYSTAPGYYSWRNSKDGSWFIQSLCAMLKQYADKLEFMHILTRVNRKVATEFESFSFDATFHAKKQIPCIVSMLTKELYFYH
UBC13 conf: confirmation of human UBC13 polyubiquitin inhibitors; shares compounds with UBC13 polyUb; UBC13 polyubiquitination, TR-FRET, biochemical; inhibition, % at 10 µM; hit rate 68% among 1,400; in the data active means inhibition above about 45%; inconclusive means no clear call, values can overlap the other calls
Numbers stand for hits; i = inactive; ? = inconclusive; nt = no result shown. In the library only some 3.2% were active in any assay of this set; here they are far more common.

SMILES | MEKK3 PB1 HTS | MEKK2wt PB1 HTS | Pemphigus Ab inh | UBC13 polyUb | Apaf-1 inh | MEKK2 mut-MEK5 | Casp3 UBC13 ctr | UBC13 conf
Cc1ccc(C(C(=O)NCC2CCCO2)N(C(=O)c2snc(C(N)=O)c2N)c2ccc(C)c(C)c2)o1 (stereo unspecified) | i | i | nt | 64.6 | i | i | i | 70.1
Cc1cc(NC(=O)Cn2c(=O)n(CCCCC(=O)NC3CCN(Cc4ccccc4)CC3)c(=O)c3ccccc32)n[nH]1 | i | i | nt | 52 | i | i | i | 48
COc1ccc(N(C(=O)c2snc(C(N)=O)c2N)C(C(=O)NC2CCCC2)c2ccco2)cc1 (stereo unspecified) | i | i | i | 82 | i | i | i | 90
O=C(Cc1ccccc1F)Nc1cc(S(=O)(=O)N2CCCCC2)ccc1N1CCOCC1 | nt | nt | i | nt | nt | nt | nt | nt
O=C(CSc1nc2ccsc2c(=O)n1Cc1ccc(C(=O)O)cc1)NCC1CCCO1 (stereo unspecified) | i | i | i | 69.1 | i | i | i | 76.6
CCCN1CCN(CCCNC(=O)Cn2cc3c(n2)CCCC3)CC1 | i | i | i | i | i | i | nt | nt
O=C(NNC(=O)c1cc2ccccc2oc1=O)c1ccccc1[N+](=O)[O-] | i | i | i | i | i | i | nt | nt
Cc1ccc(O)c(CNCCNCc2cc(C)ccc2O)c1 | nt | nt | i | 50 | i | nt | i | 52
COc1ccc(/C=C2\SC(=S)N(CCC(=O)Nc3ccc(O)cc3)C2=O)cc1 | i | i | i | i | i | i | nt | nt
Cc1cccc(NC(=O)c2ccc(C)c(S(=O)(=O)N3CCCCC3)c2)n1 | nt | nt | i | i | i | nt | nt | nt
C#CCOCCOCCOCCNc1nc(N2CCN(C(=O)CCCCCCCCCCNC(=O)[C@H](CCCCN)n3cc(CCCC(=O)O)nn3)CC2)nc(N2CCN(C(=O)CCCCCCCCCCNC(=O)[C@H](CCCN=C(N)N)n3cc(C[C@@H](C)CC)nn3)CC2)n1 | nt | nt | i | 123.1 | 76.2 | nt | i | 126.2
CS(=O)(=O)c1ncc(Cl)c(C(=O)Nc2ccc(N3CCOCC3)cc2)n1 | nt | nt | i | 45.3 | i | nt | i | i
O=[N+]([O-])c1ccc(Sc2nnnn2-c2ccccc2)c(Cl)c1 | i | i | i | i | i | i | nt | nt
CCC1(c2ccc(Cl)cc2)NC(=O)N(CC(=O)NC2CCCCCC2)C1=O (stereo unspecified) | nt | nt | i | i | i | nt | nt | nt
O=C1CSC(c2ccc([N+](=O)[O-])cc2)N1Cc1ccccc1 (stereo unspecified) | i | i | i | i | i | i | nt | nt
Cc1cc(C)cc(N(C(=O)c2snc(C(N)=O)c2N)C(C(=O)NCC2CCCO2)c2ccc(C)o2)c1 (stereo unspecified) | i | i | i | 60.5 | i | i | i | 49.1
CCOC(=O)c1cc(C#N)c(SCC(N)=O)[nH]c1=O | i | i | i | i | i | i | nt | nt
COc1ccc(CN2C(=O)c3cccc4cccc2c34)cc1F | i | i | i | 64 | i | i | i | 62
Cc1cc(C)c2c(N)c(C(=O)NN3CC(=O)N(c4ccccc4)CC3=O)sc2n1 | i | i | i | i | i | i | nt | nt
COCCCn1c(SCC(=O)N2CCCC2=O)nc2ccccc2c1=O | nt | nt | i | nt | nt | nt | nt | nt
O=C(CSc1nc2ccsc2c(=O)n1Cc1ccccc1)NCC1CCCO1 (stereo unspecified) | i | i | i | 55.3 | i | i | i | 58.2
COc1cc(C(=O)OCC(=O)NC2CCCCC2)cc2c1OCCO2 | nt | nt | i | i | i | nt | nt | nt
C#CCOCCOCCOCCNc1nc(N2CCN(C(=O)CCCCCCCCCCNC(=O)[C@H](CCCCN)n3cc(CCCC(=O)O)nn3)CC2)nc(N2CCN(C(=O)CCCCCCCCCCNC(=O)[C@H](CCCCN)n3cc(CCCC(=O)O)nn3)CC2)n1 | nt | nt | i | 45.3 | i | nt | i | i
Cc1cccc(NC(=O)Cn2c(O)c(N=NC(N)=S)c3ccccc32)c1 | i | i | i | i | i | i | nt | nt
Cc1ccccc1C1c2[nH]c3ccccc3c2CCN1Cc1cccn1-c1ncccn1 (stereo unspecified) | i | i | i | i | i | i | nt | nt
CC(C)C[C@@H](CN)NC(=O)c1nc[nH]c1C(=O)N[C@@H](CC(=O)O)C(=O)CNC[C@H](C)NC(=O)c1nc[nH]c1C(=O)N[C@@H](CC(=O)O)C(=O)O | nt | nt | i | nt | nt | nt | nt | nt
Cc1ccc2c(c1)CO[C@]21O[C@H](CCO)C[C@H](O)[C@H]1O | nt | nt | i | nt | nt | nt | nt | nt
CCCCC(=O)Nc1ccc2c3c(cccc13)C(=O)N2CC | i | i | i | 60 | i | i | i | 66
CC1=CC(C)(C)n2c(O)c(N=NC(N)=S)c3cc(C)cc1c32 | i | i | i | 56.8 | i | i | i | 52.0
